# Experimental data collected from several papers.
# Cell line: PC-3
# Read-out: cell growth or viability
Structure (SMILES),assay,conditions,IC50
COc1cc(C(=O)c2nc(-c3cccc4[nH]cnc34)c[nH]2)cc(OC)c1OC,MTS,72 h,0.0158 µM
COc1cccc2c1C(=O)c1c(O)c3c(c(O)c1C2=O)C[C@@](O)(C(=O)CO)C[C@@H]3O[C@H]1C[C@H](N)[C@H](O)[C@H](C)O1,MTT,,4.81 µg/mL
O=P1(C2CCCCC2)CCCCC1,MTT,72 h,64.5 µM
NS(=O)(=O)c1ccc(-n2nc(C(=O)NN3C(=O)c4ccccc4C3=O)cc2-c2ccccc2)cc1,fluorescence,48 h,54.4 µM
CC(=O)O[C@H]1[C@H](OC(C)=O)[C@@H](Nc2cc3cccnc3c3ncccc23)OC[C@@H]1OC(C)=O,MTT,"48 h, dark",1.4 µM
CC(C)Cc1ccc([C@H](C)C(=O)O)cc1,SRB,72 h,553 µM
COc1cc(C(=O)c2nc(-c3cccc4[nH]ccc34)cs2)cc(OC)c1OC,MTS,72 h,0.0065 µM
COc1cccc2c1C(=O)c1c(O)c3c(c(O)c1C2=O)C[C@@](O)(C(=O)CO)C[C@@H]3O[C@H]1C[C@H](N)[C@H](O)[C@H](C)O1,MTT,72 h,0.3 µM
O=c1[nH]cc(F)c(=O)[nH]1,MTT,72 h,> 360 µM
CC(=NNC(=O)c1cc(-c2ccccc2)n(-c2ccc(S(N)(=O)=O)cc2)n1)c1ccc(C)cc1,fluorescence,48 h,19.2 µM
CC(=O)O[C@H]1C(=O)[C@@]2(C)[C@H]([C@H](OC(=O)c3ccccc3)[C@]3(O)C[C@H](OC(=O)[C@H](O)[C@@H](NC(=O)c4ccccc4)c4ccccc4)C(C)=C1C3(C)C)[C@]1(OC(C)=O)CO[C@@H]1C[C@@H]2O,MTS,72 h,0.0004 µM
NS(=O)(=O)c1ccc(-n2nc(C(=O)NN=Cc3cccnc3)cc2-c2ccccc2)cc1,fluorescence,48 h,38.6 µM
COc1cc(C(=O)c2nc(-c3cccc4cc[nH]c34)c[nH]2)cc(OC)c1OC,MTS,72 h,0.0316 µM
CN(C)c1cccc2c(S(=O)(=O)NCCCCN=C=S)cccc12,MTT,24 h,16.8 µM
COc1cc(C(=O)c2nc(-c3ccsc3)c[nH]2)cc(OC)c1OC,MTS,72 h,0.0873 µM
NS(=O)(=O)c1ccc(-n2nc(C(=O)NN=Cc3ccc(O)cc3)cc2-c2ccccc2)cc1,fluorescence,48 h,17.2 µM
CC1=CC(=O)C(C(C)C)=CC1=O,SRB,48 h,12.8 µM
COc1cc(C(=O)c2nc(-c3cccc4c3CC(=O)N4)c[nH]2)cc(OC)c1OC,MTS,72 h,0.0186 µM
COc1ccc(C=NNC(=O)c2cc(-c3ccccc3)n(-c3ccc(S(N)(=O)=O)cc3)n2)cc1OC,fluorescence,48 h,27.1 µM
